Results published in publication PMC2745078 (Journal of medicinal chemistry, 2009).
Read-outs that look alike come from different tables or passages of the source.

What was measured:
human 2N4R tau [1] = molecular target: T1, human 2N4R tau (Homo sapiens, UniProt P10636); assay: Filter trap assay for ODS-induced fibrillization of tau; format: biochemical
Dye aggregation = format: physicochemical; settings: for slope of double log plot of monomer versus dimer concentration / dissociation equilibrium constant for dimerization (Kdim): assembly buffer; for dissociation equilibrium constant for dimerization (Kdim): 1 h at 37°C, mean ± S.D.
cell culture models = cell culture models ref 21, 26, 25; cited from earlier work
[2] = system: sarkosyl-insoluble tau in organotypic slices from JNPL3 transgenic mice (human tau P301L); assay: Organotypic slice culture, sarkosyl-insoluble tau; format: cell-based
Outline: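 Cortex/hippocampus of postnatal day-10 JNPL3 mice cut at 400 μm and cultured on membrane inserts 14 days (25% serum). One hemisphere given test compound (0.1 nM–1 μM) for 7 days; contralateral hemisphere given 0.008% DMSO. RIPA extracts equalised for protein, incubated in 1% sarkosyl, spun at 100,000g. Pellet immunoblotted with CP27. Densitometry n = 3, normalised to vehicle; Student's t test.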

[3] = system: organotypic slices from JNPL3 transgenic mice; assay: Organotypic slice culture, cleaved PARP1 and α-tubulin levels; format: cell-based; settings: seven days
human 2N4R tau [4] = molecular target: T1, human 2N4R tau; settings: near physiological buffer conditions and tau concentrations ref 9; cited from earlier work
human 2N4R tau [5] = molecular target: T1, human 2N4R tau; settings: electron microscopy assay format

T1 sequence (P10636 1-441 isoform P10636-8): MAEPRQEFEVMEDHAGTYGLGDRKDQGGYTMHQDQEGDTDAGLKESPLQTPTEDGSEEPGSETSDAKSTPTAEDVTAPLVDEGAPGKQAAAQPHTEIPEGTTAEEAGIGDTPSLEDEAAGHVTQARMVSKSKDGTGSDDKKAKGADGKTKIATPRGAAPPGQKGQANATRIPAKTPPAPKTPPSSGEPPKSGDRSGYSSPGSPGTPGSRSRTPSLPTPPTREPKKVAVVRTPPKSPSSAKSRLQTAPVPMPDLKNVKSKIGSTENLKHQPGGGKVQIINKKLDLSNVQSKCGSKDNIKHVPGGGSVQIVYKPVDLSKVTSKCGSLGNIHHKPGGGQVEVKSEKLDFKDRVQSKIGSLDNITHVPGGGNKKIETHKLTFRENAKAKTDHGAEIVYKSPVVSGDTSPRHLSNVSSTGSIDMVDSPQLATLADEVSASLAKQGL

With CCCN1/C(=C/C=C/C2=[N+](CCC)c3ccccc3C2(C)C)C(C)(C)c2ccccc21.[I-] [Compound 9] the “reduction of inhibitory potency” value (human 2N4R tau [1]; 9 (three-carbon N-alkyl) versus 8 (two-carbon)) was ~ 3 fold.
In the case of CCCCCCN1/C(=C/C=C/c2sc3ccccc3[n+]2CCCCCC)Sc2ccccc21.[I-] [Compound 10], the inhibitory activity (human 2N4R tau [1]; at up to 10 μM concentration) is reported as “completely eliminated activity”.
For CC(/C=C1\Sc2ccccc2N1CCCS(=O)(=O)[O-])=C\c1sc2ccccc2[n+]1CCCS(=O)(=O)[O-].CC[n+]1ccccc1 [Compound 12], the inhibitory activity (human 2N4R tau [1]; at up to 10 μM concentration) was “completely lost”, the “slope of double log plot of monomer versus dimer concentration” value (Dye aggregation) was 1.8 ± 0.1 and the “dissociation equilibrium constant for dimerization (Kdim)” value (shortened to “dissociation equilibrium constant”) (Dye aggregation) was 7.5 ± 0.4 µM.
With CCN1/C(=C/C=C/C2=[N+](CC)c3ccccc3C2(C)C)C(C)(C)c2ccccc21.[I-] [Compound 8] the dimerization (Dye aggregation; any concentration tested up to 96 μM) was “did not dimerize”.
For CCN1/C(=C/C(C)=C/c2sc3ccccc3[n+]2CC)Sc2ccccc21.[I-] [Compound 11, 3,3’-diethyl-9-methylthiacarbocyanine iodide], the “decrease of IC50 by methyl meso substituent” value (human 2N4R tau [1]; 11 versus hydrogen meso compound) is listed as 3 fold, the IC50 (human 2N4R tau [1]; IC50, filter trap assay) is listed as about 300 nM and the “concentration initiating apoptosis and collapse of the microtubule cytoskeleton” value (cell culture models) is listed as over 300 nM. For the same compound, the “slope of double log plot of monomer versus dimer concentration” value (Dye aggregation) was 2.3 ± 0.1, the “dissociation equilibrium constant” value (Dye aggregation) was 20.9 ± 0.7 µM and the “concentration for dimerization relative to 1” value (Dye aggregation; higher than 1 under identical conditions) was 10.0 ± 0.2 fold. The “effect on tau aggregation” value ([2]; 100 nM, seven days) was “Inhibitory activity was lost”, the “effect on tau aggregation” value ([2]; 300 nM and above, seven days) was “tau aggregation was induced” and the “tau aggregation relative to DMSO vehicle alone” value ([2]; 1 – 10 nM, seven days) was ~ 50%. For the same compound, the “lowest media concentration inhibiting tau aggregation” value ([2]; organotypic slices) was 1 nM, the “levels of α-tubulin” value ([3]; 1 nM) was “unchanged” and the “levels of α-tubulin” value ([3]; 1 μM) was “depletion of α-tubulin”. The “levels of cleaved PARP1” value ([3]; any tested concentration) was “did not increase”.
With CCN1/C(=C/C=C/c2oc3ccccc3[n+]2CC)Oc2ccccc21.[I-] [Compound 6] the inhibitory activity (human 2N4R tau [1]; at the highest concentration tested) was “essentially no inhibitory activity”.
In the case of CCC(/C=C1\Sc2ccc(OC)cc2N1CCO)=C\c1sc2ccc(OC)cc2[n+]1CCO.[I-] [Compound 1], the IC50 (human 2N4R tau [4]) is listed as “submicromolar”.
For CN(C)c1ccc2nc3ccc(N(C)C)cc3[s+]c2c1.[Cl-] [Methylene blue, 3,7-bis(dimethylamino)phenothiazin-5-ium chloride], the behaviour as antagonist (human 2N4R tau [5]) was “partial antagonist”.
In the case of CCN1/C(=C/C=C/C=C/C=C/c2sc3ccccc3[n+]2CC)Sc2ccccc21.[I-] [Compound 5], the “slope of double log plot of monomer versus dimer concentration” value (Dye aggregation) is reported as 1.7 ± 0.1 and the “dissociation equilibrium constant” value (Dye aggregation) is reported as 0.68 ± 0.04 µM.
